According to ChEMBL document CHEMBL1136923, “Highly potent, orally available anti-inflammatory broad-spectrum chemokine inhibitors” (J Med Chem, 2009):

Target: C-C chemokine receptor type 2 (Homo sapiens) (UniProt P41597)
Test: Antagonist activity at CCR2 in human THP1 cells assessed as inhibition of CCL2-induced chemotaxis after 2 hrs by microtiter format trans-well migration assay
Type: functional, cell-based
Conditions: THP-1
Outline: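 Microtiter trans-well migration assay in Gey's balanced salt solution with 1 mg/mL endotoxin-free BSA, no fetal calf serum. Migration ran 2 h at 37 °C. Compounds dissolved in DMSO and added to both top and bottom compartments, final DMSO 1%.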

Chain of C-C chemokine receptor type 2 (Homo sapiens) (P41597 whole entry, looked up): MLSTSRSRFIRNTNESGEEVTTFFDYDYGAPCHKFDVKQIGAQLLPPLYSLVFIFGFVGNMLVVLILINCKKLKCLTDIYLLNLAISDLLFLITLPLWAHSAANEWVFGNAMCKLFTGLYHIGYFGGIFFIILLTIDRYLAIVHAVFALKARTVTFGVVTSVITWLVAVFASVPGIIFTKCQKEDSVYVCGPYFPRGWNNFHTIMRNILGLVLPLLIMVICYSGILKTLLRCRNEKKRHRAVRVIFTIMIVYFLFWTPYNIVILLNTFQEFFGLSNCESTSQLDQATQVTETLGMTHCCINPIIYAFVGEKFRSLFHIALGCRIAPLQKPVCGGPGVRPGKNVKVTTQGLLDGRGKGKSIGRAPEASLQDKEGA

Compound	ED50 [nM]
O=C(N[C@H]1CCCCNC1=O)C1=CCCCC1	0.8
CCCCCCCCCCC(C)C(=O)N[C@H]1CCCCNC1=O (mixture of isomers; form 2)	3
CCCCCCCCCCCC(=O)N[C@H]1CCCCNC1=O	15
O=C(CC12CC3CC(CC(C3)C1)C2)N[C@H]1CCCCNC1=O	0.8
CCCCCCCCCCC(C)C(=O)N[C@H]1CCCCNC1=O (mixture of isomers; form 1)	3
CCCCCC1CCC(C(=O)N[C@H]2CCCCNC2=O)CC1 (stereo not given in full)	5

Continued, values first:

ED50 [nM]	Compound
0.2	CC(C)=CCC(C)(C)C(=O)N[C@H]1CCCCNC1=O
1	C=CCC(C)(C)C(=O)N[C@H]1CCCCNC1=O
0.5	CCCC(C)(C)C(=O)N[C@H]1CCCCNC1=O
10	CCCCCCCCC/C=C(\C)C(=O)N[C@H]1CCCCNC1=O
